Source: ChEMBL document CHEMBL2203053, “DNA binding acridine-thiazolidinone agents affecting intracellular glutathione” (Bioorg Med Chem, 2012)
Calls of active or inactive are those of the source. The rule behind the calls is not given here.

How the values were obtained:
HL-60 [1] = assay: Cytotoxicity against human HL60 cells after 72 hrs using trypan blue exclusion staining by DCC method; type: functional, cell-based; conditions: HL-60, 72 h
Method in brief: (§1)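 For trypan blue dye-exclusion direct cell counting, HL-60 cells were seeded at 1 × 10⁵ cells/mL. Compound at 0–10 µM, or 1% DMSO control, was added after 24 h. Viable counts were taken after 24, 48 and 72 h. IC50 (50% inhibition of viability) came from growth curves, as mean ± S.D., n = 3.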

HL-60 [2] = assay: Induction of necrosis in human HL60 cells assessed as cell shrinking at 5 uM after 24 hrs by propidium iodide staining based fluorescence microscopy; type: functional
HL-60 [3] = assay: Cytotoxicity against BSO pretreated human HL60 cells assessed as cell viability at 1.5 uM treated 6 hrs after BSO addition measured after 48 hrs by trypan blue exclusion assay; type: functional, cell-based
Method in brief: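 HL-60 cells were pretreated 6 h with L-buthionine-sulfoximine (10 µM), then exposed to 1.5, 3.0 or 1.0 µM compound for 48 h. Viable cells were counted by trypan blue staining and expressed as percentage of all cells.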

HL-60 [4] = assay: Decrease in intracellular glutathione level in human HL60 cells at 2 uM after 24 hrs by spectrophotometric analysis; type: functional, cell-based
HL-60 [5] = assay: Decrease in intracellular glutathione level in human HL60 cells at 2 uM after 2 hrs by spectrophotometric analysis; type: functional, cell-based
A2780 [6] = assay: Drug uptake in human A2780 cells at 5 uM after 4 hrs by Hoechst staining based fluorescence microscopy; type: ADME, cell-based; conditions: a2780, 4 h
HL-60 [7] = assay: Drug uptake in human HL60 cells at 5 uM after 4 hrs by Hoechst staining based fluorescence microscopy; type: ADME, cell-based; conditions: hl-60, 4 h
Method in brief: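 HL-60 cells were exposed to 5 µM for 4 h at 37 °C, 5% CO₂, then washed in PBS. Intrinsic blue fluorescence was viewed by optical and fluorescence microscopy. Untreated control cells were stained with Hoechst 33342 (10 µM, 10 min).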

A2780 [8] = assay: Cytotoxicity against human A2780 cells after 72 hrs by MTT assay; type: functional, cell-based; conditions: A2780, 72 h
Method in brief: (§2)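 HL-60, L1210 and A2780 cells were grown in RPMI 1640 with 10% FBS, penicillin and streptomycin at 37 °C, 5% CO₂; HL-60 and A2780 medium also had 2 mM glutamine. Cells were exposed to 0–30 µM for 48 or 72 h. Viability was read by MTT microculture tetrazolium assay and IC50 was determined.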

HL-60 [9] = assay: Cytotoxicity against human HL60 cells after 48 hrs using trypan blue exclusion staining by DCC method; type: functional, cell-based; conditions: HL-60, 48 h; method in brief: as §1
A2780 [10] = assay: Cytotoxicity against human A2780 cells after 48 hrs by MTT assay; type: functional, cell-based; conditions: A2780, 48 h; method in brief: as §2
L1210 [11] = assay: Cytotoxicity against mouse L1210 cells after 72 hrs by MTT assay; type: functional, cell-based; conditions: L1210, 72 h; method in brief: as §2
L1210 [12] = assay: Cytotoxicity against mouse L1210 cells after 48 hrs by MTT assay; type: functional, cell-based; conditions: L1210, 48 h; method in brief: as §2
HL-60 [13] = assay: Cytotoxicity against human HL60 cells after 48 hrs by MTT assay; type: functional, cell-based; conditions: HL-60, 48 h; method in brief: as §2
HL-60 [14] = assay: Cytotoxicity against human HL60 cells after 72 hrs by MTT assay; type: functional, cell-based; conditions: HL-60, 72 h; method in brief: as §2
Nucleic Acid [15] = assay: Ratio of acridine orange K to compound K for calf thymus DNA by spectrofluorimetry based McGhee von Hippel method; type: nucleic-acid assay; conditions: Bos taurus
Nucleic Acid [16] = assay: Ratio of daunomycin K to compound K for calf thymus DNA by spectrofluorimetry based McGhee von Hippel method; type: nucleic-acid assay; conditions: Bos taurus
Nucleic Acid [17] = assay: Ratio of proflavine K to compound K for calf thymus DNA by spectrofluorimetry based McGhee von Hippel method; type: nucleic-acid assay; conditions: Bos taurus
Nucleic Acid [18] = assay: Binding affinity to calf thymus DNA assessed as binding constant by spectrofluorimetry based McGhee von Hippel method; type: nucleic-acid assay; conditions: Bos taurus
Method in brief: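 Fluorescence titration used compound at 26.7 µM in 0.01 M Tris buffer (pH 7.4, 24 °C). ctDNA was added stepwise from 0 to 32 µM bp at 2 µM intervals until spectra stopped changing. Excitation was 384 nm and emission was read at 410–470 nm. Binding constant K was derived by the McGhee–von Hippel method from Scatchard plot data.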

Nucleic Acid [19] = assay: Binding affinity to calf thymus DNA assessed as melting temperature at 5 uM at pH 7.1 by thermal denaturation assay; type: nucleic-acid assay; conditions: Bos taurus
Nucleic Acid [20] = assay: Binding affinity to calf thymus DNA assessed as hypochromicity at 25 uM by UV-visible spectrophotometry; type: nucleic-acid assay; conditions: Bos taurus
Method in brief: (§3)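 Absorption spectra were taken in 0.01 M Tris buffer, pH 7.4. Compounds were diluted from DMSO stock to a final 25 µM. Sonicated calf thymus DNA in TE buffer was added at 0–30 µM bp, with concentration set by A260. Shift of λmax (free vs bound) and % hypochromicity were recorded.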

Nucleic Acid [21] = assay: Binding affinity to calf thymus DNA assessed as bathochromic shift at 25 uM by UV-visible spectrophotometry; type: nucleic-acid assay; conditions: Bos taurus; method in brief: as §3

Drug uptake (A2780 [6]): Active | Drug uptake (HL-60 [7]): Active | Ratio (Nucleic Acid [15]): 10 | Ratio (Nucleic Acid [16]): 10 | Ratio (Nucleic Acid [17]): 10 | K (Nucleic Acid [18]): 2.21 ×10⁶ /M | Tm (Nucleic Acid [19]): 75 °C | Activity (Nucleic Acid [20]): 26.3% | Activity (Nucleic Acid [21]): Active
Compound: CCC(C)N1C(=O)/C(=C/C(=O)OC)S/C1=N\c1c2ccccc2nc2ccccc12 (stereo unspecified)
IC50 (HL-60 [1]): 1.7 µM | Activity (HL-60 [2]): Active | Activity (HL-60 [3]): Active | Activity (HL-60 [4]): Active | Activity (HL-60 [5]): Active | IC50 (A2780 [8]): 12.6 µM | IC50 (HL-60 [9]): 2 µM | IC50 (A2780 [10]): 20.8 µM | IC50 (L1210 [11]): 7.5 µM | IC50 (L1210 [12]): 3.3 µM | IC50 (HL-60 [13]): 3.4 µM | IC50 (HL-60 [14]): 2.1 µM
